Paper PMC7195562 (Journal of Advanced Research, 2020)
Like-named read-outs stand apart in the source and are kept apart here. Ends that are not written are not given here. Peptide text beside a SMILES is read from it.

B1: NS3 domain of HCV genotype-4 (domain or fragment)
chain: APITAYAQQTRGLFSTIVTSLTGRDTNENCGEVQVLSTATQSFLGTAVNGVMWTVYHGAGAKTISGPKGPVNQMYTNVDQDLVGWPAPPGVRSLAPCTCGSADLYLVTRHADVIPVRRRGDTRGALLSPRPISILKGSSGGPLLCPMGHRAGIFRAAVCTRGVAKAVDFVPVESLETTMRSP

Tests used:
[1] = target: T1, NS3 genotype-4 (Hepatitis C virus genotype 4a, UniProt O39929); experiment: Fluorescence anisotropy, dissociation constant of FITC-NS4A with NS3; format: binding, HCV genotype-4
T1 sequence (O39929 1027-1657 limits assumed): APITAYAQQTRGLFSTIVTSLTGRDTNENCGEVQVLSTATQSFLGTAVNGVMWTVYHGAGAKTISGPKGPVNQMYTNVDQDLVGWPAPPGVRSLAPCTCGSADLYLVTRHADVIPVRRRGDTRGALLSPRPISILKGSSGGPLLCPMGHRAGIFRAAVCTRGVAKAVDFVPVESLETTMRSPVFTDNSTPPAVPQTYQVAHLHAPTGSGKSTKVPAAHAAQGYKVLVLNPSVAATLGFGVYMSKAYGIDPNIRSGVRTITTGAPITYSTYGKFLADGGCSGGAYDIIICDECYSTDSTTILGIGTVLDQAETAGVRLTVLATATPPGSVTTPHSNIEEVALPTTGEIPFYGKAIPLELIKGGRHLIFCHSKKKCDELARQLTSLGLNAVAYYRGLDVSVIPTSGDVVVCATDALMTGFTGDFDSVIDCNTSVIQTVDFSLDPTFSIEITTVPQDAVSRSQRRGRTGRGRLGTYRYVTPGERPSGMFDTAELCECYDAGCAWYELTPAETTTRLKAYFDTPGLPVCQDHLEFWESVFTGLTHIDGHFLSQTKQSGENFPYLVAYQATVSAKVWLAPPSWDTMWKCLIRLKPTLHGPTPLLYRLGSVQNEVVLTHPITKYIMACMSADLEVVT
Method in brief: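 His-tagged HCV-4 NS3 domain (expressed in E. coli Rosetta (DE3) pLysS, Ni-NTA purified) serially diluted in 20 mM HEPES, 10 mM DTT, 200 mM NaCl, pH 7.6, with 0.1 µM FITC-labelled NS4A 21'-34' core peptide. Shaken at room temperature for 15, 45, 90 and 120 min. Fluorescence anisotropy read at 480/520 nm. Kd fitted with a single-binding-site model at 90 min.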

[2] = tested on: NS3 domain of HCV genotype-4; experiment: Differential static light scattering; format: binding
[3] = target: T2, fluorescein isothiocyanate-labeled NS4A(21'-34') core peptide (hepatitis C virus, also: FITC label, position not given here); experiment: fluorescence polarisation
T2 peptide: KKGSVVIVGRIVLSGKK

[4] = target: B1; experiment: differential static light scattering
[5] = target: B1; experiment: differential static light scattering
[6] = target: B1; experiment: differential static light scattering
[7] = target: B1; experiment: differential static light scattering
[8] = target: B1; experiment: differential static light scattering
[9] = target: B1; experiment: differential static light scattering
[10] = target: B1; experiment: differential static light scattering

Work on CC[C@H](C)[C@H](NC(=O)[C@H](CCCNC(=N)N)NC(=O)CNC(=O)[C@@H](NC(=O)[C@@H](NC(=O)[C@@H](NC(=O)[C@@H](NC(=O)[C@H](CO)NC(=O)CNC(=O)[C@H](CCCCN)NC(=O)[C@@H](N)CCCCN)C(C)C)C(C)C)[C@@H](C)CC)C(C)C)C(=O)N[C@H](C(=O)N[C@@H](CC(C)C)C(=O)N[C@@H](CO)C(=O)NCC(=O)N[C@@H](CCCCN)C(=O)N[C@@H](CCCCN)C(=O)O)C(C)C [NS4A] (H-KKGSVVIVGRIVLSGKK-OH) yielded a Kd [1] of 169 ± 3.7 nM.

With GSxG23VIVGRIVLSG [Pep-15] the “Tagg shift higher than that of the native NS4A” value ([2]; 2:1 ratio, room temperature, 2 h) was 1.07 °C and the “binding affinity by DSLS compared with the native peptide” value ([2]; all conditions (Fig. S6)) was “higher binding affinity than the native peptide”.

Molecule B1 has a Kd [3] of 169 ± 3.7 nM.

With KKGSVVIVGRIVLSGKK [native NS4A(21'-34') core peptide (KK-GSVVIVGRIVLSG-KK)] the ΔTagg [4] was 1.62 °C, the ΔTagg [5] was 2.09 °C and the ΔTagg [6] was 0.998 °C. The ΔTagg [7] was 1.71 °C, the ΔTagg [8] was 1.97 °C and the ΔTagg [9] was 3.16 °C. The ΔTagg [10] was 2.83 °C.
